Screens as filed in PubChem BioAssay.
Most compounds without a hit are left out; they make up all but 27% or so of the library.
CYP2C9 act: human CYP2C9 activators, primary screen, biochemical, luminescence; 1.4% of 96,000 active; AID 1024, 2008; activation factor at 5 µM; Cytochrome P450 2C9 (Homo sapiens), P11712; recombinant CYP2C9, luciferin-H conversion; active compounds read high; factor 1 = untreated enzyme, 0 = blocked;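 active = activation factor of 2 or more for CYP2C9 at a 5 µM dose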;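 also: 0 = sulfaphenazole-blocked wells and 1 = vehicle-only wells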
Rev-RRE block: HIV-1 Rev-RRE binding inhibitors, primary screen, biochemical, FRET, protein-RNA interaction | Rev peptide-RRE RNA binding | inhibition, % at 8 µM | 0.79% of 97,000 active;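 active = inhibition above the screen-wide mean plus 3 SD, cut at about 35% in these data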;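 also: 0% = median DMSO wells and 100% = median Neomycin B control wells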
Target sequence (P05866 whole entry, looked up): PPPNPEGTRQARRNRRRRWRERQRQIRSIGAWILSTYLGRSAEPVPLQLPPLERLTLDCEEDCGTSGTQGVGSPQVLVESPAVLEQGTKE
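assay system = Cy5-tagged RRE RNA duplex with fluorescein-tagged Rev peptide | incubation = 5 + 15 min at 25 °C | also added = labelled Rev peptide | measure = % inhibition of FRET ratio versus controls | benchmarks = DMSO wells as 0% and neomycin B wells as 100% inhibition | measured by = FRET fluorescence readout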
Cav3 T inh: Cav3.2 calcium influx blockers – cell-based, Fluo-4 calcium fluorescence, FDSS, MLSMR library, primary screen | Cav3.2-expressing cells; active compounds read low | B-score at 10 µM | 4% of 100,000 active | AID 449739, 2010;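 active = single-dose well whose peak fluorescence ratio is a statistical outlier from its plate by either plate-standardised score or position-corrected B-score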
CYP2C19 inhib: blockers of cytochrome P450 2C19 activity – biochemical, luminescence, ADME assay, primary screen | CYP2C19 Supersomes, luciferin-H EGE luminescence, 30 min | inhibition, % at 5 µM | 21% of 96,000 active | AID 778, 2007;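 active = CYP2C19 inhibition above a set limit at 5 µM in the primary screen, cut at about 50% in these data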;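 also: plate controls were negative control wells for no effect and 2.5 mM tranylcypromine positive control for full effect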
Target sequence (P33261 whole entry, looked up): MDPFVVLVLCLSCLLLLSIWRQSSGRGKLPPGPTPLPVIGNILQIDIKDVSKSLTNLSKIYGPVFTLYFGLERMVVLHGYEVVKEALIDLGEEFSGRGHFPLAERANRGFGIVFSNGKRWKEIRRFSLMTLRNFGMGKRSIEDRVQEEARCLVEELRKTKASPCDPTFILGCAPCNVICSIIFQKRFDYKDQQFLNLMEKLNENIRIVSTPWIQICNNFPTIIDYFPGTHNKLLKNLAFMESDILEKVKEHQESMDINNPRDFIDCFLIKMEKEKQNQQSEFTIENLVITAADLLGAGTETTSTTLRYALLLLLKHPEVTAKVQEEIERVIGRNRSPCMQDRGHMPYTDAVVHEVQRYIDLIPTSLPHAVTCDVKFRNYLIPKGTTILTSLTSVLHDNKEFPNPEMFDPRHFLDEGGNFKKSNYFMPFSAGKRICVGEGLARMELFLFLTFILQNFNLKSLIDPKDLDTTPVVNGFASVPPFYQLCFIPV
CYP2C19 act: human CYP2C19 activators, primary screen, biochemical, luminescence. AID 1025, 2008. 96,000 tested, under 10 active. activation factor at 5 µM. recombinant CYP2C19, luciferin-H EGE luminescence; active compounds read high; 0 = fully inhibited enzyme, 1 = untreated enzyme;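 active = activation factor of at least 2 at 5 µM in the primary screen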;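 also: 0 = wells with 2.5 mM tranylcypromine and 1 = vehicle-only wells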
CYP2C9 inh: blockers of cytochrome P450 2C9 activity – biochemical, luminescence, ADME assay, primary screen; inhibition, % at 5 µM; P11712; CYP2C9 Supersomes, luciferin-H conversion; 20% of 96,000 active; AID 777, 2007;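 active = blocking of liver enzyme CYP2C9 beyond about 50% at 5 µM, limit read from the data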
Active calls of the source: *; · = no result given; [ ] = another dose, or the depositor's remark.

SMILES | CYP2C9 act | Rev-RRE block | Cav3 T inh | CYP2C19 inhib | CYP2C19 act | CYP2C9 inh
COC(=O)c1ccc(Oc2cc(C)nc(SC)n2)cc1 | 0.3 | 5 | · | 86* | 0.1 | 72*
COc1ccc2cc3c(N)c(C(=O)N4CCCC4)sc3nc2c1 | 0.7 | 28 | -1.1 | 14 | 0.9 | 28
CCN(CC)C(=O)c1sc(NC(=O)Cc2ccc(OC)cc2)c(C#N)c1C | 0.2 | 7 | 0.48 | 78* | 0.2 | 78*
CCc1nc2c(c(SC)nn2-c2ccccc2)c(N)c1C(=O)OC | 0.9 | 15 | -0.19 | 2 | 1 | 15
O=C(Cn1cnc2ccccc2c1=O)N1CCN(c2ccccc2)CC1 | · | 2 | 0.81 | · | · | ·
N#Cc1nc(COc2ccc(Br)cc2)oc1NCCCn1ccnc1 | 0 | 13 | · | 100* | 0 | 100*
C/C(CC(=O)Nc1cccc(Cl)c1)=N\NC(=O)Cc1ccc(Cl)cc1 | 0.7 | 8 | -9.1* | 8 | 0.9 | 34
N#CCSc1ncccc1-c1nc2ccccc2[nH]1 | · | -2 | 0.097 | · | · | ·
CC1CCCN(c2nc3ccccc3nc2C(C#N)S(=O)(=O)c2ccccc2)C1 (stereo unspecified) | 0.7 | 18 | · | 10 | 0.9 | 30
N#Cc1nc(Cc2cccc3ccccc23)oc1NCCN1CCOCC1 | 1.1 | 9 | 2 | -11 | 1.1 | -8
Cc1cc(NC(=O)CCC2CCCC2)no1 | 1 | 2 | -0.3 | 59* | 0.4 | 5
Cc1ccccc1NS(=O)(=O)c1ccc2[nH]cc(C(=O)NCCCN3CCOCC3)c(=O)c2c1 | 0.6 | 4 | -1.6 | 0 | 1 | 38
O=C(NCc1ccc(Cl)cc1)c1ccc(Cn2cc(C(F)(F)F)ccc2=O)cc1 | 0.5 | 12 | -5.7* | 10 | 0.9 | 47
CCn1cc(C(=O)N2CCOCC2)c(=O)c2cc(S(=O)(=O)N(C)C3CCCCC3)ccc21 | 1.1 | · | -1.1 | -23 | 1.2 | -7
CCOC(=O)c1sc(NC(=O)CSc2ncn[nH]2)c(C#N)c1C | 0.2 | 3 | -1.3 | 79* | 0.2 | 82*
COc1cc(NC(=O)c2ccc(COCC(F)(F)F)cc2)cc(OC)c1OC | 1 | 6 | 1.3 | 15 | 0.9 | 2
CCOC(=O)N1CCC(NC(=O)c2ccc3nc4ccccc4c(=O)n3c2)CC1 | 0.8 | 2 | · | -1 | 1 | 17
CCOC(=O)c1[nH]c(COC(=O)c2ccccc2NC(=O)c2ccco2)c(C(=O)OCC)c1C | 0.1 | 15 | -0.03 | 50 | 0.5 | 88*
O=c1c(-c2nnc(SCc3ccc(Cl)c(Cl)c3)o2)cccn1Cc1ccccc1 | 0.4 | 6 | -0.15 | 84* | 0.2 | 56*
CCOC(=O)c1ccc(NC(=O)Nc2ccn(C)n2)cc1 | 0.9 | 7 | 0.041 | 20 | 0.8 | 15
CCCn1c(SCC(=O)Nc2ccccc2C(=O)OC)nc2c1c(=O)n(C)c(=O)n2C | 0.3 | 2 | -1.5 | 34 | 0.7 | 72*
CCOC(=O)CNC(=O)c1ccc2[nH]c3c(c2c1)CCCC3 | 0.7 | 0 | 0.026 | 24 | 0.8 | 34
Cc1nonc1OCCNC(=O)C12CC3CC(CC(C3)C1)C2 | 1 | -2 | 0.19 | 8 | 0.9 | -3
O=C(NCc1ccco1)c1ccc(S(=O)(=O)N2CCCc3ccccc32)cc1 | 0.2 | 14 | -3.9* | 67* | 0.3 | 76*
CCOC(=O)c1sc(NC(=O)c2ccccc2)cc1C | 0.7 | 5 | 0.26 | 24 | 0.8 | 28
SMILES | CYP2C9 act | Rev-RRE block | Cav3 T inh | CYP2C19 inhib | CYP2C19 act | CYP2C9 inh
CCOC(=O)c1c(C)[nH]c(C)c1C(=O)COC(=O)[C@@H]1CCCN1S(=O)(=O)c1ccc(Cl)cc1 | 0.2 | 4 | -1.5 | 93* | 0.1 | 80*
CN(/N=C/c1cccs1)c1cc(=O)n(C)c(=O)[nH]1 | · | 1 | 0.63 | · | · | ·
O=C1CCCCCN1CP(=O)(O)CN1CCOCC1 | 1 | · | · | 2 | 1 | 2
CC(C)(C)c1ccc(C(=O)NNc2cc(N3CCCCC3)nc(N3CCCCC3)n2)cc1 | 0.4 | -4 | -8.3* | 15 | 0.9 | 61*
Cc1cc(C)cc(N(CC(=O)NC2CCCCC2)C(=O)CCC(=O)Nc2cc(C)ccn2)c1 | 0.5 | · | · | 46 | 0.5 | 46
COc1cc(-c2nc3cnccc3n2C)cc(OC)c1OC | 1 | 11 | · | -6 | 1.1 | 2
Nc1ccc(Sc2nnnn2-c2ccccc2)c(Cl)c1 | 1.1 | 7 | -0.22 | 93* | 0.1 | -7
COc1ccc2c(c1)c1ncn(CCN3CCCC3)c(=O)c1n2C | 0.9 | 5 | · | -14 | 1.1 | 11
CCOC(=O)CSc1nc2c(sc(=S)n2Cc2ccco2)c(=O)n1-c1ccccc1 | 0.3 | 11 | -3.9* | 60* | 0.4 | 69*
Cn1cccc1C(=O)C(=O)Nc1ccccc1 | 1.3 | 8 | 0.25 | 49 | 0.5 | -26
COc1ccc2[nH]c(O)c(NC(C)=O)c2c1 | 0.4 | 5 | 0.58 | 8 | 0.9 | 63*
COc1cccc(N2CC(O)Cn3c2nc2c3c(=O)n(CCCc3ccccc3)c(=O)n2C)c1 (stereo unspecified) | 0.7 | 5 | -2.5 | 14 | 0.9 | 25
Cc1nnsc1SCCNC(=O)c1ccc(F)cc1 | 0.8 | 0 | 0.11 | 80* | 0.2 | 22
COCCn1c(C)cc(C(=O)COC(=O)c2ccc(-n3nc(C)cc3C)cc2)c1C | 1.1 | 2 | -0.021 | 1 | 1 | -5
CC12CC3(C)CC(C)(C1)CC(C(=O)Nc1nn[nH]n1)(C2)C3 | 0.9 | 3 | 1.5 | 54* | 0.5 | 15
O=C(C1=C[C@@H](c2ccccc2)C[C@@H](OCc2ccc(CO)cc2)O1)N1CCOCC1 | · | · | 0.86 | · | · | ·
COC(=O)CSc1nc(N2CCCCC2)c2c(c1C#N)CCCC2 | 0.1 | 12 | -2.7 | 68* | 0.3 | 90*
O=C(Nc1ccc(F)cc1F)c1cc(-c2ccco2)on1 | 1.7 | 6 | -1.1 | -3 | 1 | -71
CC(=O)CCc1c(C)c2cc(C)ccc2[nH]c1=O | 1.3 | -1 | 0.41 | 10 | 0.9 | -27
O=C(c1ccc(C23CC4CC(CC(C4)C2)C3)o1)N1CCOCC1 | 1.1 | 8 | -2 | 5 | 1 | -6
Cc1ccc(CCNS(=O)(=O)c2cnc[nH]2)cc1 | 0 | · | 0.41 | 73* | 0.3 | 98*
CCCCNC(=O)c1ccccc1NS(=O)(=O)c1ccc2c(c1)OCCO2 | 1.1 | 5 | -0.25 | 29 | 0.7 | -14
CCC(=O)N1CCN(c2ccccc2NC(=O)c2cccc(C)c2)CC1 | 0.3 | 2 | 0.89 | 77* | 0.2 | 71*
